Where a SMILES comes first, the peptide text is derived from it.
What was measured:
[1] = target: mu/kappa opioid receptor (Cavia porcellus) (UniProt P41144+P97266); assay: Partial agonist activity at mu/kappa opioid receptor in guinea pig ileum assessed as inhibition of electrically-stimulated muscle contraction; assay type: tissue-based
[2] = target: Delta-type opioid receptor (Mus musculus) (UniProt P32300); assay: Partial agonist activity at delta opioid receptor in mouse vas deferens assessed as inhibition of electrically-stimulated muscle contraction
Delta-type opioid receptor (Mus musculus), sequence (P32300 whole entry): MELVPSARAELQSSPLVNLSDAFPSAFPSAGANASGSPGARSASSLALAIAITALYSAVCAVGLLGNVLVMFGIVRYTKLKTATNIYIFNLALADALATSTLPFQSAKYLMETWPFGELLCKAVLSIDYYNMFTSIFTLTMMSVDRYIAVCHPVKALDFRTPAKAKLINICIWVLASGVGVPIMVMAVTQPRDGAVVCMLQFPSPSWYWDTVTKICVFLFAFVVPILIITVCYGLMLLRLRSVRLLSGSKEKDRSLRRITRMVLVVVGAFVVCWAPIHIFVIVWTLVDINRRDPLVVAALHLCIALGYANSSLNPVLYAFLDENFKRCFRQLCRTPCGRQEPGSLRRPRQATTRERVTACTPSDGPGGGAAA
Procedure, shortened: (§1)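 Mouse vas deferens bioassay, delta-representative tissue. Agonist potency was expressed as IC₅₀ and antagonist activity as a Ke value.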

[3] = Selectivity ratio of Ki for kappa opioid receptor in guinea pig brain membranes to Ki for delta opioid receptor in rat brain membranes; assay type: cell membranes
[4] = target: Delta-type opioid receptor (Mus musculus) (UniProt P32300); assay: Antagonist activity at delta opioid receptor in mouse vas deferens assessed as inhibition of electrically-stimulated muscle contraction; procedure, shortened: as §1
Rattus norvegicus = organism: Rattus norvegicus; assay: Selectivity ratio of Ki for mu opioid receptor in rat brain membranes to Ki for delta opioid receptor in rat brain membranes; assay type: cell membranes
[5] = target: Kappa-type opioid receptor (Cavia porcellus, UniProt P41144); assay: Displacement of [3H]U69,593 from kappa opioid receptor in guinea pig brain membranes; assay type: cell membranes, Membrane
Kappa-type opioid receptor, sequence (P41144 whole entry): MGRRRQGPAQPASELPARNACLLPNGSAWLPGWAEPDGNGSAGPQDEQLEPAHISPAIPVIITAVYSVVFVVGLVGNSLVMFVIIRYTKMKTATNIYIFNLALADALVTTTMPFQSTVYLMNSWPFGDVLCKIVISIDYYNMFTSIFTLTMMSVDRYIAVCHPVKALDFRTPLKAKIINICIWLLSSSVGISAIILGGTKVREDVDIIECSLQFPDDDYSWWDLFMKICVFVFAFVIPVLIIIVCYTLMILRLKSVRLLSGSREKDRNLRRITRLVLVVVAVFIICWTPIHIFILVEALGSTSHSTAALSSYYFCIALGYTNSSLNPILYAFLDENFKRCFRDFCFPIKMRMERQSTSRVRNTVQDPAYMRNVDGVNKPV
Procedure, shortened: (§2)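 Competitive displacement of tritiated radioligands, with affinities reported as Ki. Mu sites were labelled with [³H]DAMGO and delta sites with [³H]DSLET, both on rat brain membranes. Kappa sites were labelled with [³H]U69,593 on guinea pig brain membranes.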

[6] = target: Delta-type opioid receptor (Rattus norvegicus, UniProt P33533); assay: Displacement of [3H]DSLET from delta opioid receptor in rat brain membranes; assay type: cell membranes; procedure, shortened: as §2
Delta-type opioid receptor, sequence (P33533 whole entry): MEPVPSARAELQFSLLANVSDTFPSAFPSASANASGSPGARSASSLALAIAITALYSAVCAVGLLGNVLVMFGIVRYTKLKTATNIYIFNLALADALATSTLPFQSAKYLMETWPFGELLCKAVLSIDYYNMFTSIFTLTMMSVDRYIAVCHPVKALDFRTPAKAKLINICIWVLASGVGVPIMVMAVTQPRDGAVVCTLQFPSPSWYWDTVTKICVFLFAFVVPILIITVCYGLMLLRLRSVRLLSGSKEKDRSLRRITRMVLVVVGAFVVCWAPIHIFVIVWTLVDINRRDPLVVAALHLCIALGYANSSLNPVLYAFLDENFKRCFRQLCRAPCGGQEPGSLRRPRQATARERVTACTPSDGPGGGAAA

Mu-type opioid receptor [7] = target: Mu-type opioid receptor (Rattus norvegicus, UniProt P33535); assay: Displacement of [3H]DAMGO from mu opioid receptor in rat brain membranes; assay type: cell membranes; procedure, shortened: as §2
Mu-type opioid receptor (Rattus norvegicus, UniProt P33535), sequence (P33535 whole entry): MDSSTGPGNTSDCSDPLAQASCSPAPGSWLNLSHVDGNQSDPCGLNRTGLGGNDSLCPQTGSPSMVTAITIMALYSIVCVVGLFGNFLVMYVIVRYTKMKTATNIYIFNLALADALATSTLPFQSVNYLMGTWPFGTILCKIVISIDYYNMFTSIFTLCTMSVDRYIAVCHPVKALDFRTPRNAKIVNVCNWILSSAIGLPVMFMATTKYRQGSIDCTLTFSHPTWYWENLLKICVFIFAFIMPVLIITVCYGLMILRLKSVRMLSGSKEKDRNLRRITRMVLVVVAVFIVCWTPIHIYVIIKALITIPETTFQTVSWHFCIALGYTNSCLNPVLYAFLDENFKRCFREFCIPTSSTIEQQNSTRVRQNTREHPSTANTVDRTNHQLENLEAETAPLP

Mu-type opioid receptor [8] = target: Mu-type opioid receptor (Cavia porcellus, UniProt P97266); assay: Agonist activity at mu opioid receptor in guinea pig ileum assessed as […] of electrically-stimulated muscle contraction; assay type: tissue-based
Mu-type opioid receptor (Cavia porcellus, UniProt P97266), sequence (P97266 whole entry): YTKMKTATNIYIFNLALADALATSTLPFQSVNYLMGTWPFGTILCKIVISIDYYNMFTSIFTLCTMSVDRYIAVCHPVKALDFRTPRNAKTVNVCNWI

mu/kappa opioid receptor (Cavia porcellus), sequence (P41144 whole entry, looked up): as the sequence (P41144 whole entry) above
mu/kappa opioid receptor (Cavia porcellus), sequence (P97266 whole entry, looked up): as the sequence (P97266 whole entry) above

Cc1cc(O)cc(C)c1C[C@H](NC(=N)N)C(=O)N1Cc2ccccc2C[C@H]1C(=O)O
Imax [1]: 50%
Imax [2]: 50%

Cc1cc(O)cc(C)c1C[C@H](N)C(=O)N1Cc2ccccc2C[C@H]1C(=O)N[C@@H](CCCCN)C(=O)N[C@@H](Cc1ccccc1)C(N)=O (HELM PEPTIDE1{[Cc1cc(O)cc(C)c1C[C@H](N)C(=O)[*:2]].[Tic].K.F.[am]}$$$$V2.0)
Ratio Ki [3]: 7
Ke [4]: 2.18 nM
Ratio Ki (Rattus norvegicus): 63
Ki [5]: 2.23 nM
Ki [6]: 0.306 nM
Ki (Mu-type opioid receptor [7]): 19.4 nM
IC50 (Mu-type opioid receptor [8]): 16.5 nM

Cc1cc(O)cc(C)c1C[C@H](N)C(=O)N1Cc2ccccc2C[C@H]1CN[C@@H](CCCCN)C(=O)N[C@@H](Cc1ccccc1)C(N)=O
IC35 [2]: 23.2 nM

N[C@@H](Cc1ccc(O)cc1)C(=O)N1Cc2ccccc2C[C@H]1C(=O)N[C@@H](Cc1ccccc1)C(=O)N[C@@H](Cc1ccccc1)C(=O)O (HELM PEPTIDE1{Y.[Tic].F.F}$$$$V2.0)
Ke [4]: 480 nM

Cc1cc(O)cc(C)c1C[C@H](N)C(=O)N1Cc2ccccc2CC1CN[C@@H](Cc1ccccc1)C(=O)N[C@@H](Cc1ccccc1)C(N)=O (some centres not stated)
Ke [4]: 0.537 nM
IC50 (Mu-type opioid receptor [8]): 7.71 nM

N=C(N)N[C@@H](Cc1ccc(O)cc1)C(=O)N1Cc2ccccc2C[C@H]1CN[C@@H](Cc1ccccc1)C(=O)N[C@@H](Cc1ccccc1)C(=O)O
Imax [2]: 50%

Cc1cc(O)cc(C)c1C[C@H](NC(=N)N)C(=O)N1Cc2ccccc2C[C@H]1C(=O)N[C@@H](Cc1ccccc1)C(=O)N[C@@H](Cc1ccccc1)C(=O)O
IC35 [2]: 1.57 nM

Cc1cc(O)cc(C)c1C[C@H](NC(=N)N)C(=O)N1Cc2ccccc2C[C@H]1CN[C@@H](CCCCN)C(=O)N[C@@H](Cc1ccccc1)C(N)=O
IC35 [2]: 7.35 nM

N=C(N)N[C@@H](Cc1ccc(O)cc1)C(=O)N1Cc2ccccc2C[C@H]1C(=O)N[C@@H](Cc1ccccc1)C(=O)N[C@@H](Cc1ccccc1)C(=O)O
Imax [2]: 33%
